# This excerpt belongs to a sample that is enriched for hits.
# IDH1 mut inh – inhibitors of human IDH1 R132H | O75874 | IDH1 R132H reductase, diaphorase/resazurin fluorescence, 60 min | inhibition, % at 10 µM | 70,000 compounds, 0.18% hits | AID 624101; in the data active = inhibition above about 34%;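 also: 0% = DMSO and 100% = no enzyme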
# Target sequence (O75874 whole entry R132H): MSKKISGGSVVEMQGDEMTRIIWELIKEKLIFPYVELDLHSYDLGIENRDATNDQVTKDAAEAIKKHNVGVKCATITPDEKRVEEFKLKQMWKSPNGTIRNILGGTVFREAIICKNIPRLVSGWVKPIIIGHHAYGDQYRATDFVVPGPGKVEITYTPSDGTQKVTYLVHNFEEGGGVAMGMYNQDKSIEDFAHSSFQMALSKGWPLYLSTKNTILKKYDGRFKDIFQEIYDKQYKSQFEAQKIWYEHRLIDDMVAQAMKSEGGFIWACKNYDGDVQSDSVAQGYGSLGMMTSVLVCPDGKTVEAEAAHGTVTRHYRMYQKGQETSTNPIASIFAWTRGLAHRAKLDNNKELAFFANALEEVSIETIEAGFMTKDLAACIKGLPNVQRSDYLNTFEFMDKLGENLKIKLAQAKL
# GASC1 inh – blocks human GASC-1 (KDM4C) demethylase activity; Q9H3R0; GST-KDM4C 2-372, H3K9me3 peptide, LANCE TR-FRET; inhibition, % at 12.5 µM; 96,000 compounds, 0.15% hits;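 active = mean replicate inhibition above about 25%, with at least 55% of replicates also reaching it, limit read from the data, passing the limit was not always enough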
#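 System – N-terminal GST-fused human GASC-1 (KDM4C) fragment, residues 2-372 · Input – enzyme final amount 10 nM · Technique – LANCE TR-FRET, Eu antibody, ULight-streptavidin, EDTA, ex 340 nm, em 618/671 nm · Medium – HEPES buffer, pH 7.5, plus ascorbate · Incubation – enzyme reaction 30 min, then detection 60 min, both room temperature · Reagent – H3K9me3 peptide with Fe(II)/2OG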
# Pf Dd2 inh – blocks growth of Plasmodium falciparum Dd2 parasites; P. falciparum Dd2 growth, SYBR Green, 72 h; active compounds read low; 94,000 compounds, 2.3% hits; activity change, % at 10 µM; in the data active = activity change below about -80%
# * = called active by the depositor; x = no result shown; ! = a repeat was not active.
SMILES,IDH1 mut inh,GASC1 inh,Pf Dd2 inh
C[C@H]1CCCCO[C@@H](CN(C)Cc2ccccc2)[C@@H](C)CN([C@@H](C)CO)C(=O)c2cc(NC(=O)Nc3ccc4c(c3)OCO4)ccc2O1,5,-1,-86*
CO[C@@H]1CN(C)C(=O)c2ccc(NC(=O)Nc3ccccc3F)cc2OC[C@@H](C)N(C)C[C@H]1C,x,-1,-49
C[C@H](CO)N1C[C@H](C)[C@@H](CN(C)Cc2ccccc2)OCCCC[C@H](C)Oc2ccc(NC(=O)Nc3ccc(C(F)(F)F)cc3)cc2C1=O,x,-1,-39
C[C@@H]1CN([C@H](C)CO)C(=O)c2cc(NC(=O)Nc3ccc(C(F)(F)F)cc3)ccc2O[C@@H](C)CCCCO[C@H]1CN(C)Cc1ccccc1,0,-2,-87*
C[C@H](CO)N1C[C@H](C)[C@@H](CN(C)C(=O)C2CCCCC2)OCCCC[C@H](C)Oc2ccc(NC(=O)Nc3ccc(F)cc3)cc2C1=O,x,-1,1
CO[C@H]1CN(C)C(=O)c2cc(NS(C)(=O)=O)ccc2OC[C@@H](C)N(Cc2nccs2)C[C@H]1C,0,-1,34
O=C(NCC[C@@H]1CC[C@@H](NC(=O)C2CCCC2)[C@@H](CO)O1)c1cc(Cl)cc(Cl)c1,0,-3,-9
C[C@H]1CN([C@@H](C)CO)C(=O)c2cccc(NC(=O)c3ccc(-c4nccs4)cc3)c2O[C@@H]1CN(C)Cc1ccc2c(c1)OCO2,1,-2,-34
C[C@@H]1CCCCO[C@@H](CN(C)CC2CCCCC2)[C@@H](C)CN([C@H](C)CO)C(=O)c2cc(NC(=O)Nc3ccc(C(F)(F)F)cc3)ccc2O1,x,0,-44
CC(C)NC(=O)Nc1cccc2c1O[C@H](CN(C)S(=O)(=O)c1ccc(Cl)cc1)[C@H](C)CN([C@H](C)CO)C2=O,2,-1,-2
COC(=O)c1ccc(NC(=O)CSc2ncnc3sc(C)c(C)c23)cc1,0,x,x
COc1ccc(NC(=O)N(C)C[C@@H]2OCc3ccccc3-c3c(n(C)c4ccccc34)C(=O)N([C@@H](C)CO)C[C@@H]2C)cc1,-7,-1,-67
C[C@@H]1CN([C@@H](C)CO)C(=O)c2cc(NS(=O)(=O)c3ccc(F)cc3)ccc2O[C@@H](C)CCCCO[C@H]1CN(C)C(=O)Cc1ccccc1,1,12,-27
CO[C@@H]1CN(C)C(=O)c2ccc(NC(=O)Nc3ccc(F)cc3)cc2OC[C@@H](C)N(C(=O)c2cnccn2)C[C@H]1C,0,0,-62
CCc1nc(N2[C@H](CO)[C@@H](c3ccccc3-c3ccccc3F)[C@@H]2C#N)sc1C,x,0,17
Cc1ccc(-c2cnc3c(c2)C(=O)N([C@@H](C)CO)C[C@@H](C)[C@H](CN(C)S(C)(=O)=O)O3)cc1,-20,-1,14
C[C@H](CO)N1C[C@H](C)[C@@H](CN(C)C(=O)CCN(C)C)OCc2ccccc2-c2c(n(C)c3ccccc23)C1=O,x,-2,-85*
Cc1noc(C)c1S(=O)(=O)Nc1ccc2c(c1)C(=O)N([C@@H](C)CO)C[C@@H](C)[C@H](CN(C)C(=O)Nc1ccc(C(F)(F)F)cc1)OCCCC[C@H](C)O2,2,0,-32
CCOC(=O)c1cc(C)sc1NC(=O)CC1Sc2ccccc2NC1=O (stereo not given),0,x,x
COc1ccccc1CN1CC2(C1)[C@H](c1ccccc1)[C@@H](CO)N2Cc1ccccc1,x,-1,-90*
C[C@H]1CN([C@@H](C)CO)C(=O)c2cccc(NC(=O)C3CCCCC3)c2O[C@@H]1CN(C)Cc1ccc(C(=O)Nc2ccccc2N)cc1,0,-1,-88*
COc1ccc2c3c(n(C)c2c1)[C@H](CO)N(C(=O)c1ccccc1)CC31CCN(C(C)=O)CC1,x,0,-36
CC(C)[C@H](C)NC(=O)N(C)C[C@@H]1OCc2ccccc2-c2ccccc2C(=O)N([C@H](C)CO)C[C@@H]1C,-5,1,37
CCN1C(=O)C(O)(CC(=O)c2ccco2)c2cc(Br)ccc21 (stereo not given),0,x,x
COc1ccc(CN(C)C[C@@H]2OCc3cn(nn3)CCCC(=O)N([C@H](C)CO)C[C@H]2C)cc1,x,0,-81*
C[C@@H]1CN([C@@H](C)CO)C(=O)c2cc(NC(=O)c3ccccc3)ccc2O[C@@H](C)CCCCO[C@H]1CN(C)C(=O)Nc1cccc2ccccc12,2,-2,-81*
C[C@@H]1CCCCO[C@H](CN(C)C(=O)Nc2cccc3ccccc23)[C@H](C)CN([C@@H](C)CO)C(=O)c2cc(NC(=O)Nc3ccc(F)cc3)ccc2O1,x,-4,-83*
C[C@@H]1CCCCO[C@H](CN(C)Cc2ccc3c(c2)OCO3)[C@H](C)CN([C@H](C)CO)C(=O)c2cc(NS(=O)(=O)c3cccs3)ccc2O1,x,-1,-44
N#Cc1cccc(-c2ccc(C3[C@@H]4CN(C(=O)C5CC5)C[C@H]3N4)cc2)c1 (stereo not given in full),x,-1,-90*!
